Measured values published in publication PMC3698760 (Journal of the American Heart Association: Cardiovascular …, 2013).
“Also recorded” adds a separate entry of the source.

Key:
[1] = system: monocyte chemoattractant protein‐1 (MCP‐1); assay: Plasma MCP-1 by ELISA; format: in vivo; conditions: high dose (50 mg/kg), 16 weeks, apoE−/− mice
In short: (§1)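 Overnight-fasted plasma collected from high-fat-fed apoE−/− mice after 16 weeks of i.p. dosing 3 times weekly (10 or 50 mg/kg per day, or scrambled peptide). High-sensitivity CRP and MCP-1 were quantified with commercial ELISA kits.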

[2] = human whole plasma, 60 minutes at 37°C; FAMP5 0.2 to 2.0 mg/mL, ACD-FAMP5 2.0 mg/mL
In short: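 Human whole plasma was incubated with saline, test peptide (0.2 to 2.0 mg/mL) or acridone-labelled peptide (2.0 mg/mL) for 60 min at 37°C. Samples were run on agarose gel electrophoresis with cholesterol staining, transferred to PVDF and immunoblotted with goat anti-human apoA-I antibody. The fluorescent label was visualized on the gel under UV light.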

[3] = molecular target: T1, ABCA1 (Homo sapiens, UniProt O95477); assay: Cholesterol efflux in COS-7 cells transiently transfected with human ABCA1 cDNA; format: cell-based; conditions: 20 μg/mL, 4 hours, n=6 to 7
T1 sequence (O95477 whole entry): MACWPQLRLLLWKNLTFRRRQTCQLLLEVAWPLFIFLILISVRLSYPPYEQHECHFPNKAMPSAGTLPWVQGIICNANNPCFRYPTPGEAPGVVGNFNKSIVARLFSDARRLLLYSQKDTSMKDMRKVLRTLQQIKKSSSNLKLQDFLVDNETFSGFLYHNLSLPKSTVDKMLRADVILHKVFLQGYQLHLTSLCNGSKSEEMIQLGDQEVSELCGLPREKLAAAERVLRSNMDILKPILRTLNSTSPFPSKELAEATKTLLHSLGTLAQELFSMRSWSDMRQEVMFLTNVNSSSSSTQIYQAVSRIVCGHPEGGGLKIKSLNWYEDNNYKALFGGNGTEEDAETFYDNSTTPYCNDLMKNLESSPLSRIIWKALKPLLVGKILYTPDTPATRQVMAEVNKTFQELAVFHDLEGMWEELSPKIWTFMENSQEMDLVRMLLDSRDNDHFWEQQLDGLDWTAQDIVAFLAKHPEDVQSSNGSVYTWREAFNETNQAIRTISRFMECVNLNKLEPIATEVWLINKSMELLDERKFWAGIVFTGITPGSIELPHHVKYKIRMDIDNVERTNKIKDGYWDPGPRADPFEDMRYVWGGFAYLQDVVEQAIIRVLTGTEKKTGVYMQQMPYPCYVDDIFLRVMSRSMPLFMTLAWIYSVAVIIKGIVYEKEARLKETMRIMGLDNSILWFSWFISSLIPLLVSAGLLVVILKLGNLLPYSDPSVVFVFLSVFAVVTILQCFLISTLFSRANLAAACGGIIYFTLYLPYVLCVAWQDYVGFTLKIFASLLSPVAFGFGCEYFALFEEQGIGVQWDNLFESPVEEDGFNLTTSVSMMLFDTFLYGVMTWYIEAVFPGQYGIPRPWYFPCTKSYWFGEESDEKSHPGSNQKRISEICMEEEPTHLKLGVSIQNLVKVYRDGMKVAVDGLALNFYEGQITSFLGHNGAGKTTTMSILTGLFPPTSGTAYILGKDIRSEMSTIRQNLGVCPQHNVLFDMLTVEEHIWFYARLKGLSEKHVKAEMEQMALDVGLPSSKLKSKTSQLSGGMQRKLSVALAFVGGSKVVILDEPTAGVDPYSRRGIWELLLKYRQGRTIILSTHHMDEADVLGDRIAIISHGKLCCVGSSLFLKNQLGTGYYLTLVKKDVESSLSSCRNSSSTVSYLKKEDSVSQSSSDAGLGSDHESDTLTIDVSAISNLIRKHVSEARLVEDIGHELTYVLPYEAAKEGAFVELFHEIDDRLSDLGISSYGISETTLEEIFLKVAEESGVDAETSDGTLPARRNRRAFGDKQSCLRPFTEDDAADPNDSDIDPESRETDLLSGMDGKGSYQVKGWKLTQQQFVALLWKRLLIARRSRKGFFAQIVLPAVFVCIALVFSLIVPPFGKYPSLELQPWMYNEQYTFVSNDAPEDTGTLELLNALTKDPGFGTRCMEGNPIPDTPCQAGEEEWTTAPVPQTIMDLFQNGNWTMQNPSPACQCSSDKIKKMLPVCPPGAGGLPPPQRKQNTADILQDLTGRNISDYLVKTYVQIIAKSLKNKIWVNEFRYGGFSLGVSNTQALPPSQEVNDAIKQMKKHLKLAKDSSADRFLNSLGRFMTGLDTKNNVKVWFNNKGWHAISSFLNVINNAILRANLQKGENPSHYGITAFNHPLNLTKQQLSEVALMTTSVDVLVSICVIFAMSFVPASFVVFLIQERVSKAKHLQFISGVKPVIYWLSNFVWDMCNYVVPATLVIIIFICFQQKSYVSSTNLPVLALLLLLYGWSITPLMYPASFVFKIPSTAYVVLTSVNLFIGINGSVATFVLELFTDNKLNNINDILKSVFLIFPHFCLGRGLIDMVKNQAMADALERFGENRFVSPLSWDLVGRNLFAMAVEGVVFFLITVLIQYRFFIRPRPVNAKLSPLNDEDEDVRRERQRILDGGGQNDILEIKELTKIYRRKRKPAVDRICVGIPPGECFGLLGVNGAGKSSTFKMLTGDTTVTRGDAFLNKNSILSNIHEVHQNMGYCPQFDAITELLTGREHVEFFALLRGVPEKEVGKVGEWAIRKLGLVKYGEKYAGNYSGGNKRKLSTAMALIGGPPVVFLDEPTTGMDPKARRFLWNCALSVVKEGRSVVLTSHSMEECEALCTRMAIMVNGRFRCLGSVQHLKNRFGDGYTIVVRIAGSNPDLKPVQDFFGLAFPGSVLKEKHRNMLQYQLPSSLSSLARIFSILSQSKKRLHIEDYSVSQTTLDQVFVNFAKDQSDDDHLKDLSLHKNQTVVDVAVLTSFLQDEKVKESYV
In short: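 COS‑7 cells were kept in DMEM with 10% FBS and antibiotics and seeded at 80–90% confluence. They were transfected by lipofection with human ABCA1 cDNA in pcDNA3.1 (with ABCG1 in pEdsRed‑N1), or with mock vector. Cells were then ³H‑cholesterol labelled, and efflux was measured in serum‑free medium with 0.2% BSA.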

[4] = molecular target: T1, ABCA1; assay: Cholesterol efflux in CHO-ldlA7 cells transfected with human ABCA1 cDNA; format: cell-based; conditions: 20 μg/mL, 4 hours, n=6
In short: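 CHO-ldlA7 cells seeded at 80–90% confluence were transiently transfected (Lipofectamine 2000) with human ABCA1 cDNA in pcDNA3.1 or with empty vector (mock). Cells were labelled with ³H-cholesterol in serum-free medium with 0.2% BSA. Efflux over 4 h was measured with or without 20 μg/mL human apoA-I or test peptide; n=6.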

[5] = system: apoE‐deficient mice; assay: Plasma lipid profiles by enzymatic assay, 16-week treatment; format: in vivo; conditions: 16 weeks; for HDL Cholesterol / Total Cholesterol / Triglyceride: 3 times a week, high-fat-fed apoE-deficient mice, mean±SD
In short: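 Overnight-fasting plasma taken after 16 weeks from 19 of 23 high-fat-fed apoE−/− mice. Dosing was i.p. 3 times weekly with scrambled peptide or test peptide at 10 or 50 mg/kg per day. Total cholesterol, triglyceride and HDL cholesterol were measured by enzymatic assay; mean±SD.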

[6] = system: apoE−/− mice fed a high‐fat diet; assay: Aortic atherosclerotic lesion formation, 16-week treatment; format: in vivo; conditions: high-dose 50 mg/kg i.p. 3 times per week, 16 weeks; Oil Red O; mean±SD; P<0.01 vs scrambled
In short: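 Male apoE−/− mice, bought at six weeks, fed a high-fat diet (0.5% cholesterol, 10% fat) and dosed i.p. 3 times per week for 16 weeks: test peptide at 10 or 50 mg/kg per day, or scrambled peptide. Whole aortas were then stained with Oil Red O. Lesion area was scored by image analysis as percentage of aorta from ascending aorta to abdominal bifurcation.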

[7] = system: apoE‐deficient mice; assay: Plasma lipoprotein profiles analyzed by HPLC, 16-week treatment; format: in vivo; conditions: 3 times a week, 16 weeks
In short: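 Plasma from apoE−/− mice after 16-week i.p. dosing (3 times weekly) was separated by HPLC into 20 particle-size subfractions. Each subfraction was assayed enzymatically for total cholesterol, free cholesterol, triglycerides and phospholipids; mean±SD.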

[8] = molecular target: T1, ABCA1; assay: Probucol-inhibitable, ABCA1-specific cholesterol efflux in A172 cells; format: cell-based; conditions: probucol 10 μmol/L
In short: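 A172 glioblastoma cells, labelled with ³H-cholesterol, were held in serum-free 0.2% BSA medium with 5 μmol/L T0901317 and 5 μmol/L 9-cis-retinoic acid. Cells were exposed for 4 h to 20 μg/mL acceptor, with or without 10 μmol/L probucol. ABCA1-dependent efflux was taken as the probucol-inhibitable fraction.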

[9] = Size analysis of HDL interacting with FAMP; conditions: human HDL 2.22 mg/mL, 60 minutes at 37°C; 50, 250, 500 μg/mL FAMP5
In short: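 Human HDL, adjusted to 2.22 mg/mL in saline containing 0.1% EDTA (pH 7.4), was incubated with 50, 250 or 500 μg/mL test peptide for 60 min at 37°C. Samples were run on nondenaturing 5–20% gradient polyacrylamide gel in Tris-glycine (pH 7.5) for 3 h at 20 mA on ice, then stained with Coomassie R-250.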

[10] = system: A172 human glioblastoma; assay: Cellular cholesterol efflux in A172 human cells; format: cell-based; conditions: 4 hours
In short: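 A172 human glioblastoma cells were grown in DMEM with 10% FBS and antibiotics, then labelled with ³H‑cholesterol. Efflux ran in serum‑free medium with 0.2% BSA, 5 μmol/L T0901317 and 5 μmol/L 9‑cis‑retinoic acid, with or without 10 μmol/L probucol. Acceptor was human apoA‑I or test peptide at 20 μg/mL, or a molar dose series, for 4 h. n=4–5; mean±SD.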

[11] = system: C‐reactive protein (CRP); assay: Plasma high-sensitive CRP by ELISA; format: in vivo; conditions: low (10 mg/kg) and high (50 mg/kg) doses, 16 weeks, apoE−/− mice
In short: as §1

[12] = high-dose 50 mg/kg per day i.p., n=7
[13] = low-dose 10 mg/kg per day i.p., n=5
[14] = high-dose 50 mg/kg per day i.p., n=7, mean±SD
[15] = low-dose 10 mg/kg per day i.p., n=5, mean±SD

cholesterol efflux after transient transfection with ABCA1 cDNA vs mock [3]: significantly upregulated
cholesterol efflux after transient transfection with ABCA1 cDNA vs mock [4]: significantly upregulated
Substance: H-ALEHLFTLYEKALKALEDLLKKLL-OH [FAMP5]
plasma MCP‐1 levels [1]: significantly reduced
conversion of α HDL to pre‐β HDL on agarose gel electrophoresis [2]: shifted the α HDL band to the pre‐β HDL position; also recorded: completely converted α HDL to pre‐β HDL
HDL Cholesterol [5, 12]: 12.6 ± 3.7 mg/dL
Total Cholesterol [5, 12]: 1439.5 ± 271.5 mg/dL
Triglyceride [5, 12]: 102.7 ± 18.3 mg/dL
effect on plasma total cholesterol, triglyceride, and HDL cholesterol levels ([5]; low and high doses, enzymatic assay): no significant effects
HDL Cholesterol [5, 13]: 16.6 ± 4.8 mg/dL
Total Cholesterol [5, 13]: 1532.8 ± 589.6 mg/dL
Triglyceride [5, 13]: 120.0 ± 41.6 mg/dL
relative surface area of aortic plaque lesions [6]: 16.2±5.0%
Cholesterol, CM (>80 nm) [7, 14]: 173.4 ± 24.0 mg/dL
Cholesterol, HDL (8 to 16 nm) [7, 14]: 20.3 ± 3.1 mg/dL
Cholesterol, LDL (16 to 30 nm) [7, 14]: 157.9 ± 32.1 mg/dL
Cholesterol, VLDL (30 to 80 nm) [7, 14]: 509.1 ± 73.8 mg/dL
Free cholesterol, CM (>80 nm) [7, 14]: 76.6 ± 13.7 mg/dL
Free cholesterol, HDL (8 to 16 nm) [7, 14]: 10.0 ± 1.1 mg/dL
Free cholesterol, LDL (16 to 30 nm) [7, 14]: 75.0 ± 14.1 mg/dL
Free cholesterol, VLDL (30 to 80 nm) [7, 14]: 213.8 ± 33.7 mg/dL
Phospholipids, CM (>80 nm) [7, 14]: 84.3 ± 14.2 mg/dL
Phospholipids, HDL (8 to 16 nm) [7, 14]: 23.1 ± 5.2 mg/dL
Phospholipids, LDL (16 to 30 nm) [7, 14]: 110.6 ± 26.5 mg/dL
Phospholipids, VLDL (30 to 80 nm) [7, 14]: 259.9 ± 44.9 mg/dL
Triglyceride, CM (>80 nm) [7, 14]: 22.1 ± 6.6 mg/dL
Triglyceride, HDL (8 to 16 nm) [7, 14]: 3.7 ± 1.3 mg/dL
Triglyceride, LDL (16 to 30 nm) [7, 14]: 10.4 ± 2.2 mg/dL
Triglyceride, VLDL (30 to 80 nm) [7, 14]: 35.8 ± 9.7 mg/dL
Cholesterol, CM (>80 nm) [7, 15]: 175.4 ± 40.4 mg/dL
Cholesterol, HDL (8 to 16 nm) [7, 15]: 22.0 ± 3.7 mg/dL
Cholesterol, LDL (16 to 30 nm) [7, 15]: 133.1 ± 16.1 mg/dL
Cholesterol, VLDL (30 to 80 nm) [7, 15]: 529.9 ± 135.3 mg/dL
Free cholesterol, CM (>80 nm) [7, 15]: 70.7 ± 14.4 mg/dL
Free cholesterol, HDL (8 to 16 nm) [7, 15]: 9.1 ± 0.6 mg/dL
Free cholesterol, LDL (16 to 30 nm) [7, 15]: 65.6 ± 6.0 mg/dL
Free cholesterol, VLDL (30 to 80 nm) [7, 15]: 220.1 ± 49.0 mg/dL
Phospholipids, CM (>80 nm) [7, 15]: 78.4 ± 15.3 mg/dL
Phospholipids, HDL (8 to 16 nm) [7, 15]: 29.1 ± 4.9 mg/dL
Phospholipids, LDL (16 to 30 nm) [7, 15]: 94.4 ± 10.4 mg/dL
Phospholipids, VLDL (30 to 80 nm) [7, 15]: 263.8 ± 53.4 mg/dL
Triglyceride, CM (>80 nm) [7, 15]: 26.1 ± 16.8 mg/dL
Triglyceride, HDL (8 to 16 nm) [7, 15]: 2.9 ± 1.2 mg/dL
Triglyceride, LDL (16 to 30 nm) [7, 15]: 9.5 ± 2.3 mg/dL
Triglyceride, VLDL (30 to 80 nm) [7, 15]: 38.1 ± 19.4 mg/dL
percentage of probucol‐inhibitable, ABCA1‐specific cholesterol efflux [8]: significantly higher than that in L‐4F; also recorded: significantly lower than human apoA‐I
HDL particle size on polyacrylamide gel electrophoresis [9]: generated pre‐β1 HDL‐like small particles
dose dependence of cholesterol efflux on a molar basis ([10]; A172 cells, presence or absence of 5 μmol/L T0901317 or 9-cis-retinoic acid, n=4): dose‐dependent induction of cholesterol efflux with saturation effects
cellular cholesterol efflux: differences of terminal end modifications ([10]; A172 cells, 20 μg/mL, n=5): no influence by the modification of terminal ends
effect of ABCA1 inactivation (probucol) on peptide-mediated cholesterol efflux ([10]; probucol 10 μmol/L, 20 μg/mL): drastically inhibited; also recorded: not completely abolished
plasma high‐sensitive CRP levels [11]: equally suppressed
